Experiments:
[1] = Partition coefficient (logD7.0); format: physicochemical; conditions: octanol/water, pH 7
How it was run: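 Compound (2 μmol) was dissolved in 1-octanol (10 mL) and read by UV at 265 nm. Equal volumes of this solution and pH 7.0 phosphate buffer were stirred 5 min at 25 °C, then allowed to separate for 5 min. Octanol-phase absorbance at 265 nm was divided by that of the original octanol solution. Each experiment was done at least in triplicate.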

[2] = test system: CCRF-CEM; assay: Cytostatic concentration required to inhibit CEM/0 cells proliferation by 50%; format: functional; conditions: Homo sapiens
[3] = test system: Human immunodeficiency virus 1; assay: Concentration required to protect CEM/0 cells against the cytopathicity of HIV-1 by 50%; format: functional, organism-based; conditions: Human immunodeficiency virus 1, CCRF-CEM
How it was run: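 CEM/0 or CEM/TK⁻ cells at 250,000 cells/mL were infected with HIV-1 (~20 CCID₅₀/mL) or HIV-2 (~100 CCID₅₀/mL). Cells were mixed with an equal volume of diluted compound and incubated 4 days at 37 °C, then scored for giant cell formation. EC₅₀ is the concentration (μM) giving 50% inhibition of HIV-induced cytopathicity. Values are the mean of 2–4 independent experiments.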

[4] = test system: Human immunodeficiency virus 1; assay: Ratio CC50/EC50 for HIV-1 in CEM/0 cells; format: functional
[5] = test system: Human immunodeficiency virus 2; assay: Concentration required to protect CEM/0 cells against the cytopathicity of HIV-2 by 50%; conditions: Human immunodeficiency virus 2, CCRF-CEM
[6] = test system: Human immunodeficiency virus 2; assay: Concentration required to protect CEM/TK cells against the cytopathicity of HIV-2 by 50%; conditions: Human immunodeficiency virus 2, CEM-TK(-)

| SMILES | logD [1] | CC50 [2] | EC50 [3] | Selectivity index [4] | EC50 [5] | EC50 [6] |
| --- | --- | --- | --- | --- | --- | --- |
| COC(=O)C(C)NP(=O)(OC[C@@H]1C=C[C@H](n2cc(C)c(=O)[nH]c2=O)O1)Oc1ccccc1 (stereo partly specified) | 1.04 | > 100000 nM | 75 nM | >1333 | 75 nM | 75 nM |
| COC(=O)C(C)NP(=O)(OC[C@@H]1C=C[C@H](n2cc(C)c(=O)[nH]c2=O)O1)Oc1ccc(OC)cc1 (stereo partly specified) | 1.09 | 35000 nM | 57 nM | 614 | 53 nM | 47 nM |
| COC(=O)C(C)NP(=O)(OC[C@@H]1C=C[C@H](n2cc(C)c(=O)[nH]c2=O)O1)Oc1cccc(F)c1 (stereo partly specified) | 1.08 | 30000 nM | 18 nM | 1667 | 35 nM | 65 nM |
| COC(=O)C(C)NP(=O)(OC[C@@H]1C=C[C@H](n2cc(C)c(=O)[nH]c2=O)O1)Oc1ccc(C(F)(F)F)cc1 (stereo partly specified) | 1.77 | 13000 nM | 10 nM | 1300 | 10 nM | 18 nM |
| COC(=O)C(C)NP(=O)(OC[C@@H]1C=C[C@H](n2cc(C)c(=O)[nH]c2=O)O1)Oc1cccc(Br)c1 (stereo partly specified) | 1.64 | 13000 nM | 15 nM | 867 | 16 nM | 14 nM |
| COC(=O)C(C)NP(=O)(OC[C@@H]1C=C[C@H](n2cc(C)c(=O)[nH]c2=O)O1)Oc1ccc([N+](=O)[O-])cc1 (stereo partly specified) | 0.9 | 73000 nM | 130 nM | 562 | 190 nM | 90 nM |
| COC(=O)C(C)NP(=O)(OC[C@@H]1C=C[C@H](n2cc(C)c(=O)[nH]c2=O)O1)Oc1cccc(I)c1 (stereo partly specified) | 1.78 | 25000 nM | 8 nM | 3125 | 7 nM | 16 nM |
| COC(=O)C(C)NP(=O)(OC[C@@H]1C=C[C@H](n2cc(C)c(=O)[nH]c2=O)O1)Oc1cccc(Cl)c1 (stereo partly specified) | 1.42 | 26000 nM | 25 nM | 1040 | 57 nM | 40 nM |
| COC(=O)C(C)NP(=O)(OC[C@@H]1C=C[C@H](n2cc(C)c(=O)[nH]c2=O)O1)Oc1ccc(F)cc1 (stereo partly specified) | 1.1 | 26000 nM | 53 nM | 490 | 60 nM | 22 nM |
| COC(=O)C(C)NP(=O)(OC[C@@H]1C=C[C@H](n2cc(C)c(=O)[nH]c2=O)O1)Oc1ccc(I)cc1 (stereo partly specified) | 1.93 | 15000 nM | 13 nM | 1154 | 15 nM | 29 nM |
| COC(=O)C(C)NP(=O)(OC[C@@H]1C=C[C@H](n2cc(C)c(=O)[nH]c2=O)O1)Oc1ccc(Cl)cc1 (stereo partly specified) | 1.43 | 11000 nM | 5 nM | 2200 | 7 nM | 6 nM |
| COC(=O)C(C)NP(=O)(OC[C@@H]1C=C[C@H](n2cc(C)c(=O)[nH]c2=O)O1)Oc1ccc(Cl)c(Cl)c1 (stereo partly specified) | 2.15 | 21000 nM | 16 nM | 1313 | 30 nM | 30 nM |
| COC(=O)C(C)NP(=O)(OC[C@@H]1C=C[C@H](n2cc(C)c(=O)[nH]c2=O)O1)Oc1ccc(C#N)cc1 (stereo partly specified) | 0.91 | 60000 nM | 150 nM | 400 | 130 nM | 90 nM |
| COC(=O)C(C)NP(=O)(OC[C@@H]1C=C[C@H](n2cc(C)c(=O)[nH]c2=O)O1)Oc1ccc(C(C)=O)cc1 (stereo partly specified) | 0.9 | 40000 nM | 110 nM | 363 | 100 nM | 50 nM |
| COC(=O)c1ccc(OP(=O)(NC(C)C(=O)OC)OC[C@@H]2C=C[C@H](n3cc(C)c(=O)[nH]c3=O)O2)cc1 (stereo partly specified) | 1.01 | 31000 nM | 25 nM | 1240 | 22 nM | 25 nM |
| COC(=O)C(C)NP(=O)(OC[C@@H]1C=C[C@H](n2cc(C)c(=O)[nH]c2=O)O1)Oc1ccc(OC(F)(F)F)cc1 (stereo partly specified) | 1.86 | 34000 nM | 14 nM | 2429 | 30 nM | 30 nM |
| COC(=O)C(C)NP(=O)(OC[C@@H]1C=C[C@H](n2cc(C)c(=O)[nH]c2=O)O1)Oc1cccc(C(C)=O)c1 (stereo partly specified) | 0.92 | 50000 nM | 80 nM | 625 | 90 nM | 45 nM |
| COC(=O)C(C)NP(=O)(OC[C@@H]1C=C[C@H](n2cc(C)c(=O)[nH]c2=O)O1)Oc1ccc(C)cc1 (stereo partly specified) | 1.19 | 34000 nM | 40 nM | 850 | 50 nM | 25 nM |
| COC(=O)C(C)NP(=O)(OC[C@@H]1C=C[C@H](n2cc(C)c(=O)[nH]c2=O)O1)Oc1ccccc1Cl (stereo partly specified) | 1.37 | 47000 nM | 18 nM | 2611 | 29 nM | 65 nM |
| COC(=O)C(C)NP(=O)(OC[C@@H]1C=C[C@H](n2cc(C)c(=O)[nH]c2=O)O1)Oc1cccc(C(F)(F)F)c1 (stereo partly specified) | 1.57 | 14000 nM | 13 nM | 1077 | 13 nM | 5.4 nM |
| COC(=O)C(C)NP(=O)(OC[C@@H]1C=C[C@H](n2cc(C)c(=O)[nH]c2=O)O1)Oc1ccc(Br)cc1 (stereo partly specified) [STAMPIDINE] | 1.6 | 17000 nM | 9 nM | 1889 | 16 nM | 18 nM |
| Cc1cn([C@H]2C=C[C@@H](CO)O2)c(=O)[nH]c1=O [STAVUDINE] | -0.59 |  | 651 nM | 267 | 770 nM | 33000 nM |

Reference: ChEMBL document CHEMBL1132429, “Design and synthesis of lipophilic phosphoramidate d4T-MP prodrugs expressing high potency against HIV in cell culture: structural determinants for in vitro activity and QSAR” (J Med Chem, 1999)
